What was measured:
Saccharomyces cerevisiae [1] = assay: Growth inhibition of Yeast expressing rad52 mutant by yeast bioassay; format: functional
In short: (§1)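 Agar diffusion assay: 100 µL wells cut in an agar layer overlaid with the repair-deficient yeast strain (∆rad52, or ∆rad52∆top1). IC12 in µg/mL is the concentration giving a 12 mm inhibition zone around the well.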

Vero = assay: Cytotoxicity against african green monkey Vero cells; format: cell-based; settings: Chlorocebus sabaeus
Saccharomyces cerevisiae [2] = assay: Growth inhibition of Yeast expressing rad52.top1 mutant by yeast bioassay; format: functional; in short: as §1
[3] = Cytotoxicity against rat H4IIE cells by XTT assay; format: functional, cell-based
In short: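 H4IIE rat hepatoma cells in culture; growth read out with the XTT protocol. IC50 in µM is the concentration giving 50% growth inhibition. Active compounds were run in two separate assays, and both values are reported.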

SMILES | IC12 (Saccharomyces cerevisiae [1]) [µg/mL] | IC50 (Vero) [µM] | IC12 (Saccharomyces cerevisiae [2]) [µg/mL] | IC50 [3] [µM]
CC(O)c1cc2c(o1)C(=O)c1ccccc1C2=O (configuration not stated) | 14 | 15.3 | – | –
CC(CO)(CO)NCc1cc2c(o1)C(=O)c1ccccc1C2=O | > 500 | – | 240 | 2
O=Cc1cc2c(o1)C(=O)c1ccccc1C2=O | 160 | – | 44 | 2
O=C1c2ccccc2C(=O)c2oc(CNC(CO)(CO)CO)cc21 | > 500 | – | > 250 | > 20
O=C1c2ccccc2C(=O)c2oc(CNCC(O)CO)cc21 (configuration not stated) | > 500 | – | 220 | 2
CC(C)(CO)NCc1cc2c(o1)C(=O)c1ccccc1C2=O | > 500 | – | 210 | 4
COc1cc(OC)c2c(c1)C(=O)c1occc1C2=O | > 8000 | – | 125 | 5
COc1ccc2cn(C(C)(CO)CO)c3c2c1C(=O)c1ccoc1-3 | > 500 | – | > 500 | > 20
CCC(CO)(CO)NCc1cc2c(o1)C(=O)c1ccccc1C2=O | > 500 | – | > 500 | 5
COc1cccc2c1C(=O)c1ccoc1C2=O | 152 | – | 44 | 7
O=C1c2ccccc2C(=O)c2occc21 | 83 | – | 17 | 5
